According to ChEMBL document CHEMBL3632470, “Antimalarial and Antiproliferative Cassane Diterpenes of Caesalpinia sappan” (J Nat Prod, 2015):

Test system: Plasmodium falciparum
Assay: Antimalarial activity against chloroquine-resistant Plasmodium falciparum K1 by microculture radioisotope technique
Type: functional, organism-based
Conditions: not given
Outline: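 Microculture radioisotope technique on P. falciparum K1 (multidrug-resistant strain), parasites kept in continuous culture. Three replications per experiment. IC50 reported as mean ± SD of triplicate experiments.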

| SMILES | IC50 [µM] |
| --- | --- |
| CCO[C@H]1OC(OC)C23CCCC1(C(=O)OC)[C@@H]2CC[C@H]1[C@@H](C)C2=CC(=O)O[C@]2(OCC)C[C@@H]13 (stereo not given in full) | 32.1 |
| CCOC1OCC2(C(=O)OC)CCCC13[C@H]1C[C@@]4(OC)OC(=O)C=C4[C@H](C)[C@@H]1CC[C@@H]23 (stereo not given in full) | 19.2 |
| COC(=O)[C@]1(C)CCC[C@@]2(CO)C1CC[C@H]1[C@@H](C)C3=CC(=O)O[C@]3(O)C[C@@H]12 (stereo not given in full) | 2.5 |
| CCO[C@@]12C[C@H]3[C@@H](CC[C@H]4C5(C(=O)OC)CCCC34C(OC)O[C@@H]5OC)[C@@H](C)C1=CC(=O)O2 (stereo not given in full) | 28.4 |
| CCO[C@@]12C[C@H]3[C@@H](CCC4[C@](C)(C(=O)OC)CCC[C@@]43C=O)[C@@H](C)C1=CC(=O)O2 (stereo not given in full) | 29.7 |
| CCO[C@@]12C[C@H]3[C@@H](CCC4[C@](C)(C(=O)OC)CCC[C@@]43C(=O)O)[C@@H](C)C1=CC(=O)O2 (stereo not given in full) | 41.2 |
| CCO[C@@]12C[C@H]3[C@@H](CC[C@H]4C5(C(=O)OC)CCCC34[C@H](O)OC5)[C@@H](C)C1=CC(=O)O2 (stereo not given in full) | 7.4 |
| CCO[C@@H]1OC(OC)C2(C(=O)OC)CCCC13[C@H]1C[C@@]4(OCC)OC(=O)C=C4[C@H](C)[C@@H]1CC[C@@H]23 (stereo not given in full) | 34.8 |
| CCO[C@@]12C[C@H]3[C@@H](CCC4C(C(=O)OC)(C(=O)OC)CCC[C@@]43C=O)[C@@H](C)C1=CC(=O)O2 (stereo not given in full) | 38.9 |
| COC(=O)C12CCCC3([C@H](O)OC1)[C@H]1C[C@@]4(O)OC(=O)C=C4[C@H](C)[C@@H]1CC[C@@H]23 (stereo not given in full) | 0.78 |
| CCO[C@@]12C[C@H]3[C@@H](CC[C@H]4C5(C(=O)OC)CCCC34C(OC)OC5)[C@@H](C)C1=CC(=O)O2 (stereo not given in full) | 15.7 |
| COC(=O)C12CCCC3(C(OC)OC1O)[C@H]1C[C@@]4(O)OC(=O)C=C4[C@H](C)[C@@H]1CC[C@@H]23 (stereo not given in full) | 0.52 |

Test system: HT-29
Assay: Cytotoxicity against human HT-29 cells after 48 hrs by MTT assay
Type: functional, cell-based
Conditions: HT-29, 48 h
Outline: (§1)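 Cells grown in DMEM with 10% FBS, seeded at 6 × 10^4 cells/mL per well. Compounds in DMSO added at five concentrations, each in triplicate. Incubated 48 h at 37 °C in 5% CO2, then MTT (4 mg/mL) for another 4 h. Cells lysed in DMSO, absorbance read at 570 nm. At least three independent experiments.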

| SMILES | IC50 [nM] |
| --- | --- |
| COc1cccc2c1C(=O)c1c(O)c3c(c(O)c1C2=O)C[C@@](O)(C(=O)CO)C[C@@H]3O[C@H]1C[C@H](N)[C@H](O)[C@H](C)O1 [DOXORUBICIN] | 680 |

Test system: KB
Assay: Cytotoxicity against human KB cells after 48 hrs by MTT assay
Type: functional, cell-based
Conditions: not given
Outline: as §1

| SMILES | IC50 [µM] |
| --- | --- |
| COc1cccc2c1C(=O)c1c(O)c3c(c(O)c1C2=O)C[C@@](O)(C(=O)CO)C[C@@H]3O[C@H]1C[C@H](N)[C@H](O)[C@H](C)O1 [DOXORUBICIN] | 1.4 |
| CCO[C@@]12C[C@H]3[C@@H](CCC4[C@](C)(C(=O)OC)CCC[C@@]43C=O)[C@@H](C)C1=CC(=O)O2 (stereo not given in full) | 7.4 |
